MrgX1 antagonist = antagonists of human MrgX1 receptor, primary screen, HEK293 cells, Fluo-4 calcium flux. Mas-related G-protein coupled receptor member X1 (Homo sapiens), Q96LB2. BAM8-22 antagonism; stronger effect = lower value. B-score at 10 µM. 1.3% of 310,000 active. AID 588676, 2011;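 active = calcium-response B-score plate-corrected more than 3 library SD below zero, starting fluorescence within 5 deviations, no agonist response on first addition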;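 also: peak minus trough fluorescence over baseline after final BAM8-22 challenge near maximal dose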
Target sequence (Q96LB2 whole entry, looked up): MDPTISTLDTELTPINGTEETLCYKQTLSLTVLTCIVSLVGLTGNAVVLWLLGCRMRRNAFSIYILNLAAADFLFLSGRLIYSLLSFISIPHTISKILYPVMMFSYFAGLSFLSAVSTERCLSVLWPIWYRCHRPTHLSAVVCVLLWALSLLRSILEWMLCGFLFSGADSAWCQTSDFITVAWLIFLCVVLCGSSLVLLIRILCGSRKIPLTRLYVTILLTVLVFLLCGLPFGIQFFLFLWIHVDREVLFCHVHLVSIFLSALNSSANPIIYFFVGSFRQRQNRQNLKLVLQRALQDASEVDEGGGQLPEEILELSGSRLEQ
MrgX1 PAM = positive allosteric modulators of MrgX1, primary screen, HEK293 cells, Fluo-4 calcium flux; Mas-related G-protein coupled receptor member X1 (Homo sapiens), Q96LB2; FDSS; stronger effect = higher value; B-score at 10 µM; 0.63% of 310,000 active; AID 588675, 2011;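 active = plate-corrected calcium response at least 3 library SD above typical, normal starting fluorescence, not activating the receptor alone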;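 also: compound read alongside a low EC10 to EC30 dose of BAM8-22 agonist; peak minus trough fluorescence over baseline measured at the second addition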
RGS4 pot = RGS4 potentiators or activators, primary screen, cell-based, HEK293 M3R inducible RGS4, calcium flux; 0.92% of 310,000 active; B-score at 10 µM; carbachol calcium flux Fluo4; stronger effect = lower value;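 active = B-score of the integrated calcium signal more than 4 SD below the library mean, with starting fluorescence not abnormally high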;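 also: negative B-score means reduced calcium response which marks RGS4 activation or potentiation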
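Also added: carbachol at ECmax as muscarinic agonist stimulus; Assay system: HEK293 cells with stable M3R and inducible RGS4; Timing: overnight RGS4 induction, 30 min dye load 37 °C, 20 min compound RT; Measured by: Fluo4-AM (2 µM) calcium-flux fluorescence, kinetic read.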
RGS4 block = RGS4 inhibitors, primary screen, cell-based, HEK293 M3R inducible RGS4, calcium flux; 0.45% of 310,000 active; B-score at 10 µM; Regulator of G-protein signaling 4 (Homo sapiens), P49798; Fluo-4 calcium flux; stronger effect = higher value; triggered by carbachol at its EC20;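 active = B-score, a plate-corrected calcium signal, over three deviations above library mean, with baseline fluorescence within five deviations of library mean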;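 also: RGS4 expression induced by doxycycline in cells with stable M3 receptor; B-score is computed from the integrated fluorescence ratio over baseline after carbachol; higher B-score means a larger calcium signal and so more RGS4 inhibition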
PHOSPHO1 block = PubChem AID 1565; Phosphoethanolamine/phosphocholine phosphatase (Homo sapiens), Q8TCT1; recombinant PHOSPHO1, absorbance phosphatase assay; inhibition, % at 13.3 µM; 1.1% of 290,000 active; in the data active = inhibition above about 60%
MrgX1 agonist = agonists of human MrgX1 receptor, primary screen, HEK293 cells, Fluo-4 calcium flux. Mas-related G-protein coupled receptor member X1 (Homo sapiens), Q96LB2. Fluo-4 calcium fluorescence, agonist mode; stronger effect = higher value. B-score at 10 µM. 0.44% of 310,000 active. AID 588627, 2011;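 active = calcium response B-score plate-corrected fluorescence ratio at least 3 library SD, with starting fluorescence B-score inside 5 SD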
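Test system: HEK293 cells stably expressing human MrgX1 receptor; Input: fifteen thousand cells per well; Dosing: compound delivered in addition one of three; Schedule: overnight seeding, then 1 h dark dye loading; Technique: Fluo-4 NW calcium fluorescence; Measure: B-scored fluorescence response ratio; Controls: positive and negative controls per plate.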
Active calls of the source: *; i = inactive; nt = not tested or not shown. This is a sample that favours compounds with a hit; in the whole collection about 4.5% have one here.

SMILES | MrgX1 antagonist | MrgX1 PAM | RGS4 pot | RGS4 block | PHOSPHO1 block | MrgX1 agonist
CCN(CC)CC(C)OC(=O)c1ccccc1Cl (stereo not drawn) | i | i | i | i | -26 | i
CCOC(=O)CC1C(=O)NCCN1Cc1cccs1 (stereo not drawn) | i | i | i | i | 64* | i
O=c1c(C(c2ccc(O)cc2)c2c(O)nc3n(c2=O)CCCS3)c(O)nc2n1CCCS2 | i | i | i | i | 65* | i
CCc1ccc(C2C(C#N)=C(N)SC(N)=C2C#N)cc1 | -5.3* | i | i | i | 56 | i
c1ccc2c(c1)nnn2Cc1nnc2sc(-c3ccncc3)nn12 | i | i | i | i | 79* | i
CCn1cc(C(=O)NC2CC(C)(C)Cc3c2cnn3-c2cccc(F)c2)cn1 (stereo not drawn) | i | i | i | i | 23 | i
O=C(N/N=C/C=C/c1ccccc1)C(O)c1ccccc1 (stereo not drawn) | -5.9* | i | i | i | nt | i
Cc1ccc(-n2cc(CN(C)Cc3ncc[nH]3)c(-c3cccc(C)c3)n2)cc1 | i | i | i | i | 8 | i
NC(=NCc1ccccc1)c1cccc([N+](=O)[O-])c1 | i | i | i | i | 19 | i
CS(=O)(=O)N(CC(=O)N1CCN(c2ccccc2)CC1)c1cccc(Br)c1 | i | i | i | i | 98* | i
Cc1ccc(C2C3=C(CC(C)(C)CC3=O)NC3=C2C(=O)c2ccccc23)cc1 (stereo not drawn) | i | i | i | i | -25 | i
CN1CCN(c2oc(-c3ccccc3)nc2S(=O)(=O)c2ccc(Br)cc2)CC1 | i | i | i | i | 61* | i
Cc1ncc(C[n+]2csc(CCOC(=O)C34CC5CC(CC(C5)C3)C4)c2C)c(N)n1 | i | i | i | i | -19 | i
Cc1ccc(/C=C2\SC(N3CCN(C(c4ccccc4)c4ccccc4)CC3)=NC2=O)o1 | i | i | -9.4* | i | 2 | i
CC1(C)CCC[C@@]2(C)CC=C(C(=O)O)[C@@H]3C[C@]312 | i | i | i | i | nt | i
O=C(O)COc1ccccc1C(Nc1cccnc1)c1cc(Cl)c2cccnc2c1O (stereo not drawn) | nt | nt | i | i | 84* | nt
COc1cc(C(=O)NCCOc2cc(C)ccc2C(C)C)cc(OC)c1OC | -4.7* | i | i | i | -2 | i
O=C(Cc1ccccc1)NNC(=S)NC(=O)c1cccs1 | i | i | i | i | 86* | 60*
CCC(C)c1ccccc1NC(=O)C(C)OC(=O)CN1C(=O)NC(C)(C)C1=O (stereo not drawn) | i | i | i | i | nt | i
CSc1ccccc1OCc1cc(C(=O)N2CCc3sccc3C2)no1 | i | i | -7.8* | i | 19 | i
O=C(/C=C/c1ccc(OCCCF)cc1)NCc1cccc(Cl)c1 | i | i | i | i | 51 | i
CCOC(=O)c1ccc(OC)c(OC)c1Cl | i | i | i | i | -1 | i
CCOC(=O)c1c(C)[nH]c(N=Nc2ccc(C)cc2C)c1C | i | i | i | i | 65* | i
COc1ccc(NC(=O)CSc2nc(N)c(NC(=O)c3ccccc3F)c(=O)[nH]2)cc1 | i | i | i | i | 38 | i
CCOC(=O)N1CCc2c(sc3c2C(=O)NC(c2ccccc2)N3)C1 (stereo not drawn) | i | i | i | i | 66* | i
CC1(C)CC(=O)C([N+](=O)[O-])=C(NCCCC(=O)O)C1 | -5.4* | i | i | i | -9 | i
